Data reported in ChEMBL document CHEMBL1926579, “N-Aryl-2-phenyl-2,3-dihydro-imidazo[1,2-b]pyrazole-1-carboxamides 7-substituted strongly inhibiting both fMLP-OMe- and IL-8-induced human neutrophil chemotaxis” (Eur J Med Chem, 2012).
Activity calls are given as the source filed them. The rule behind the calls is not given here.

Legend:
[1] = Antiinflammatory activity in human neutrophils assessed as inhibition of fMLP-OMe-induced chemotaxis preincubated for 10 mins; assay type: functional, cell-based; settings: Neutrophil
Outline: (§1)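 Neutrophils from healthy donors' blood, isolated by dextran sedimentation, Ficoll–Paque centrifugation and hypotonic red-cell lysis, held in KRPG pH 7.4 at room temperature. Cells preincubated with compound 10 min. 48-well microchemotaxis chamber; compound in the upper compartment at 10^-12 to 10^-6 M in KRPG with 1 mg/mL BSA. Attractant in the lower compartment: fMLP-OMe 10 nM or CXCL8/IL8 1 nM.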

[2] = Antiinflammatory activity in human neutrophils assessed as inhibition of IL8-induced chemotaxis preincubated for 10 mins; assay type: functional, cell-based; settings: Neutrophil; outline: as §1
Homo sapiens [3] = species on record: Homo sapiens; test: Induction of Akt phosphorylation in IL8-stimulated human neutrophils
Homo sapiens [4] = species on record: Homo sapiens; test: Induction of Akt phosphorylation in fMLP-OMe-stimulated human neutrophils

Compound | IC50 [1] | IC50 [2] | Activity (Homo sapiens [3]) | Activity (Homo sapiens [4])
NC(=O)c1cnn2c1N(C(=O)Nc1ccccc1F)C(c1ccccc1)C2 (stereo not drawn) | > 1 µM | 0.0062 µM |  | 
O=C(Nc1ccc(F)cc1)N1c2ccnn2CC1c1ccccc1 (stereo not drawn) | 0.095 µM | > 1 µM |  | 
O=C(Nc1cccc(F)c1)N1c2ccnn2CC1c1ccccc1 (stereo not drawn) | 0.0121 µM | > 1 µM |  | 
NC(=O)c1cnn2c1N(C(=O)Nc1cccc3ccccc13)C(c1ccccc1)C2 (stereo not drawn) | 0.11 µM | > 1 µM |  | 
O=C(c1cnn2c1N(C(=O)Nc1ccccc1)C(c1ccccc1)C2)N1CCCCC1 (stereo not drawn) | 0.98 µM | > 1 µM |  | 
O=C(NC1CC1)c1cnn2c1N(C(=O)Nc1cccc(F)c1)C(c1ccccc1)C2 (stereo not drawn) | 0.138 µM | > 1 µM |  | 
CCOC(=O)c1cnn2c1N(C(=O)Nc1ccccc1F)C(c1ccccc1)C2 (stereo not drawn) | 0.116 µM | 0.0075 µM |  | 
O=C(Nc1cccc2ccccc12)N1c2ccnn2CC1c1ccccc1 (stereo not drawn) | > 1 µM | > 1 µM |  | 
CCOC(=O)c1cnn2c1N(C(=O)Nc1cccc3ccccc13)C(c1ccccc1)C2 (stereo not drawn) | 0.0138 µM | 0.206 µM |  | 
CCOC(=O)c1cnn2c1N(C(=O)Nc1ccccc1)C(c1ccccc1)C2 (stereo not drawn) | 0.098 µM | > 1 µM |  | 
O=C(NC1CC1)c1cnn2c1N(C(=O)Nc1ccccc1)C(c1ccccc1)C2 (stereo not drawn) | 0.123 µM | 0.0132 µM |  | 

Stronger by IC50 [1], values ahead:

IC50 [1] | IC50 [2] | Activity (Homo sapiens [3]) | Activity (Homo sapiens [4]) | Compound
0.0114 µM | 0.484 µM |  |  | NC(=O)c1cnn2c1N(C(=O)Nc1ccc(F)cc1)C(c1ccccc1)C2 (stereo not drawn)
0.0103 µM | > 1 µM |  |  | CCOC(=O)c1cnn2c1N(C(=O)Nc1ccc(F)cc1)C(c1ccccc1)C2 (stereo not drawn)
0.0092 µM | 0.111 µM |  |  | CCOC(=O)c1cnn2c1N(C(=O)Nc1cccc(F)c1)C(c1ccccc1)C2 (stereo not drawn)
0.0055 µM | 0.0012 µM |  |  | O=C(c1cnn2c1N(C(=O)Nc1cccc(F)c1)C(c1ccccc1)C2)N1CCCCC1 (stereo not drawn)
0.0054 µM | > 1 µM |  |  | O=C(Nc1ccccc1F)N1c2ccnn2CC1c1ccccc1 (stereo not drawn)
0.0048 µM | > 1 µM |  |  | O=C(Nc1ccccc1)N1c2ccnn2CC1c1ccccc1 (stereo not drawn)
0.0039 µM | 0.0012 µM | inactive | inactive | NC(=O)c1cnn2c1N(C(=O)Nc1cccc(F)c1)C(c1ccccc1)C2 (stereo not drawn)
